Experimental data from ChEMBL document CHEMBL4706647, “Development and optimization of halogenated vinyl sulfones as Nrf2 activators for the treatment of Parkinson's disease” (Eur J Med Chem, 2021).
Calls of active or inactive are those of the source. No cut-off for these calls is given here.

How the values were obtained:
BV-2 [1] = experiment: Antiinflammatory activity in mouse BV-2 cells assessed as inhibition of LPS-induced nitric oxide production preincubated for 6 hrs followed by LPS stimulation and measured after 24 hrs by griess assay; format: functional, cell-based; conditions: dose 0.01-3 µM, time 30.0 hrs
How it was run: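 Nitrite in medium read by Griess reaction. BV-2 cells pretreated 6 h across a dose range, then given LPS for 24 h. Medium treated with 1% sulfanilamide in 5% phosphoric acid, then 0.1% N-1-naphthylethylenediamine, each 5 min at RT in the dark. A540 read and converted against a nitrite standard curve.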

[2] = Stability in human microsomes assessed as parent compound remaining after 30 mins; format: ADME, Microsome; conditions: read-out: Stabilty
[3] = target: T1, Nuclear factor erythroid 2-related factor 2 (Mus musculus) (UniProt Q60795); experiment: Activation of Nrf2 in mouse BV-2 cells assessed as increase in HO1 mRNA expression at 1 uM after 6 hrs by RT-qPCR analysis relative to control; format: cell-based; conditions: filed as activator
T1 sequence (whole entry): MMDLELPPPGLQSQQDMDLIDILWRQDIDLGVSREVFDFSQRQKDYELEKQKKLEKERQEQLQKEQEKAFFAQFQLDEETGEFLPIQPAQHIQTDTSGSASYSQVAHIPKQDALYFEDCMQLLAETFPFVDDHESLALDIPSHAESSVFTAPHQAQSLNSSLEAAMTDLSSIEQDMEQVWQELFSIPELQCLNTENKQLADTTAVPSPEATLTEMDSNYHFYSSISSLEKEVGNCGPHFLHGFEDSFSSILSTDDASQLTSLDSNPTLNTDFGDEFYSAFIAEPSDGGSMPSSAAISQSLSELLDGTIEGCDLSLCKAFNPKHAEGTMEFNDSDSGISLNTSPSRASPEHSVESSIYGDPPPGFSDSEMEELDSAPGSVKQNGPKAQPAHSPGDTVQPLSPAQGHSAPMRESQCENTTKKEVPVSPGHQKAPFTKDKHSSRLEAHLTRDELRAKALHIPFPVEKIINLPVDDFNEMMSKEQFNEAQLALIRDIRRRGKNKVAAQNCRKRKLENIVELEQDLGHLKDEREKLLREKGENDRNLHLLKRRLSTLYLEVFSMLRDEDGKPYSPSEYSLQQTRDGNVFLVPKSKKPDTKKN
How it was run: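 BV-2 cells exposed to a range of concentrations for 6 h. Ho1, Gclc, Gclm and Sod1 mRNA quantified by RT-qPCR and expressed relative to vehicle-treated control. Mean ± SEM, n = 3; Student's t-test.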

[4] = target: T1, Nuclear factor erythroid 2-related factor 2 (Mus musculus); experiment: Activation of Nrf2 in mouse BV-2 cells assessed as increase in nuclear Nrf2 levels after 6 hrs by Western blot analysis; format: cell-based; conditions: filed as activator, dose 0.02-10 µM
[5] = target: T1, Nuclear factor erythroid 2-related factor 2 (Mus musculus); experiment: Activation of Nrf2 in mouse BV-2 cells assessed as increase in HO1 expression at 10 uM after 6 hrs by Western blot analysis relative to control; format: cell-based; conditions: filed as activator
How it was run: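 BV-2 microglia grown in RPMI-1640 with 10% FBS, penicillin-streptomycin and 2 mM L-glutamine at 37 °C, 5% CO2. Cells exposed to a range of concentrations for 6 h, then HO-1, GCLC, GCLM and SOD1 protein measured by Western blot. Band intensity normalized to β-actin and given as fold of vehicle control. Mean ± SEM, n = 3, three separate experiments.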

CYP1A2 = target: T2, CYP1A2 (Homo sapiens, UniProt P05177); experiment: Inhibition of CYP1A2 (unknown origin) assessed as residual activity; format: ADME
T2 sequence (P05177 whole entry): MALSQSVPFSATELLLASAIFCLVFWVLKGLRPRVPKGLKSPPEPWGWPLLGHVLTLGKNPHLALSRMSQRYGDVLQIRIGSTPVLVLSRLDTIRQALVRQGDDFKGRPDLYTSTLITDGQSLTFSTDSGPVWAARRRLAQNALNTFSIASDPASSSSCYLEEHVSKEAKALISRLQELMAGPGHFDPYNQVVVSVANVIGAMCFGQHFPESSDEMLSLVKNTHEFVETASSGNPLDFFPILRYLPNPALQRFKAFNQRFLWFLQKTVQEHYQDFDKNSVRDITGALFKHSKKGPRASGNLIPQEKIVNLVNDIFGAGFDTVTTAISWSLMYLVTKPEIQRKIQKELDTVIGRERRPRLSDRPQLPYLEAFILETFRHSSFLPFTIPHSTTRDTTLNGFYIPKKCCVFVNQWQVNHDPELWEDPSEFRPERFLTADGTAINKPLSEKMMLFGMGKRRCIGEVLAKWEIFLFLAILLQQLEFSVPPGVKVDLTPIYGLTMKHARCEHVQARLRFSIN

Mus musculus [6] = experiment: Neuroprotective activity in MPTP-induced C57BL/6 mouse model of Parkinson's disease assessed as reduction in tyrosine hydroxylase-positive cell loss at 30 mg/kg, po pretreated for 1 day followed by MPTP challenge and subsequent compound dosing for 2 days measured 6 days post-MPTP challenge by immunohistochemistry analysis relative to control; format: functional; design: scale not given: the % may be the effect or the level left; conditions: time 7 day
How it was run: (§1)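 Male C57BL/6 mice, 10 weeks old, 23–26 g, n = 10 per group. Dosed 30 mg/kg p.o. for 3 consecutive days in 10% N-methyl-2-pyrrolidone/20% Tween-80 in water. On day 2, MPTP-HCl 20 mg/kg i.p. given four times at 2 h intervals. Coat-hanger (scored 1–5, test done twice) and vertical grid tests run 6 days after MPTP. Brains taken next day for anti-TH immunohistochemistry (1:1000, DAB).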

BV-2 [7] = experiment: Inhibition of nitric oxide production in LPS-stimulated mouse BV-2 cells harboring Nrf2 siRNA at 100 nM cotreated with LPS for 24 hrs by griess assay
CYP2C19 = CYP2C19 (Homo sapiens, UniProt P33261); experiment: Inhibition of CYP2C19 (unknown origin) assessed as residual activity; format: ADME
Sequence of CYP2C19 (P33261 whole entry): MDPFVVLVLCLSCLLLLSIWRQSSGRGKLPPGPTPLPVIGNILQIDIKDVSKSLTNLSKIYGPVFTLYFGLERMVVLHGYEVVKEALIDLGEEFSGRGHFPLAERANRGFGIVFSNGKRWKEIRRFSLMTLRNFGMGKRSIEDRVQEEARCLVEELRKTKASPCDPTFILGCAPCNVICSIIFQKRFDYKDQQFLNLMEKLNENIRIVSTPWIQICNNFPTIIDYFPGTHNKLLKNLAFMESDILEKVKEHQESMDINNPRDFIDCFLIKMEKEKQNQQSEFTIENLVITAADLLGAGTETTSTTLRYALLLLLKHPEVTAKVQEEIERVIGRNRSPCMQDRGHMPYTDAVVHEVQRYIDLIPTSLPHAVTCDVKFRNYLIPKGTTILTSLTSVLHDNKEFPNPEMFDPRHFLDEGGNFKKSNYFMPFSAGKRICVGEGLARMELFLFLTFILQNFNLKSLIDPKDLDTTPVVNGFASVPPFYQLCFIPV

Mus musculus [8] = experiment: Neuroprotective activity in MPTP-induced C57BL/6 mouse model of Parkinson's disease assessed as ability to pull and climb to the top of the hanger at 30 mg/kg, po pretreated for 1 day followed by MPTP challenge and subsequent compound dosing for 2 days measured 6 days post MPTP challenge by coat-hanger test; format: functional, organism-based; conditions: time 7.0 day; how it was run: as §1
[9] = target: Voltage-gated inwardly rectifying potassium channel KCNH2 (Homo sapiens, UniProt Q12809); experiment: Inhibition of fluorescence tracer red binding to human ERG measured after 4 hrs by fluorescence polarization assay
Sequence of Voltage-gated inwardly rectifying potassium channel KCNH2 (Q12809 whole entry): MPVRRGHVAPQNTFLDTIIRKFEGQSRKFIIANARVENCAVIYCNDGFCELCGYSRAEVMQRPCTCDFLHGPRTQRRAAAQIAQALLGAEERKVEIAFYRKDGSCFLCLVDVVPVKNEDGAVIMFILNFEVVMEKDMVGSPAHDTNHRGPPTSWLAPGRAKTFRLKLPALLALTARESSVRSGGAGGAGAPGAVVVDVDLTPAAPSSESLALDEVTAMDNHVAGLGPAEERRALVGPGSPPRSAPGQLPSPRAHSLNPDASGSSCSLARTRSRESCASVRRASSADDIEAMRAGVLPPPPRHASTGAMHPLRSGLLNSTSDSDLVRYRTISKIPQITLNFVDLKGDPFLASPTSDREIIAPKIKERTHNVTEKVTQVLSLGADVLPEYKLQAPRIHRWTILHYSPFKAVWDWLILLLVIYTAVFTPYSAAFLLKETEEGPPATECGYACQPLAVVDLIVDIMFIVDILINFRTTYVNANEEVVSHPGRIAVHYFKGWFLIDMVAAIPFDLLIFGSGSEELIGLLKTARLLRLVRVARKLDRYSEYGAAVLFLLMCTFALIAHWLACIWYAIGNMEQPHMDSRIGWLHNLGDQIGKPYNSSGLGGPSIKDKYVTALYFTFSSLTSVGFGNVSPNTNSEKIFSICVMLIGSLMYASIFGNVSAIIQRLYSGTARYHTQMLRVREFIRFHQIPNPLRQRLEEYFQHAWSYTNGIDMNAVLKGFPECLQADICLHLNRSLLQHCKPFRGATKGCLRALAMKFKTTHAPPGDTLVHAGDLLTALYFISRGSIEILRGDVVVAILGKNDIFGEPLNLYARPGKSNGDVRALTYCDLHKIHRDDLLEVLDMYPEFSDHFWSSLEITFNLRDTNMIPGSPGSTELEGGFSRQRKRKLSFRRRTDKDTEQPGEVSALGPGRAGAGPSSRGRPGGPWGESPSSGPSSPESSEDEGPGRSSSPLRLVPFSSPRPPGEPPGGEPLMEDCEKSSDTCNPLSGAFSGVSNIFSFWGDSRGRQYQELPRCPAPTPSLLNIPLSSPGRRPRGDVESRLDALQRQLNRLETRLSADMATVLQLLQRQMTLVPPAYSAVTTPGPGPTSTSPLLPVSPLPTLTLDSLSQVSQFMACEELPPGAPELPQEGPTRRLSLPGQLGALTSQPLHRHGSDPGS

With `O=S(=O)(/C=C/c1ncccc1Cl)c1ccccc1Cl` the inhibition (BV-2 [1]) was “Dose-dependent effect”, the remaining at 0.5 h [2] was 66% and the fold change (FC) [3] was 6. For the same compound, the Activity [4] was “Dose-dependent effect”, the fold change (FC) [5] was 17.6 and the activity (CYP1A2) was 88.4%. For the same compound, the activity (Mus musculus [6]) was 65%, the inhibition (BV-2 [7]) was “inactive” and the activity (CYP2C19) was 27.8%. For the same compound, the Activity (Mus musculus [8]) was “Active” and the IC50 [9] was 110 µM.
